Assay results: ChEMBL document CHEMBL1132930, “Characterization of the binding site of the histamine H(3) receptor. 2. Synthesis, in vitro pharmacology, and QSAR of a series of monosubstituted benzyl analogues of thioperamide” (J Med Chem, 2000)

Biological target: Histamine H3 receptor (Cavia porcellus, UniProt Q9JI35)
Experiment: In vitro histamine H3 receptor antagonist activity was determined on guinea pig jejunum
Type: functional, tissue-based
Settings: read-out: pA2 (converted)
In short: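 Guinea pig jejunum preparations, electrically stimulated to give contractile responses (acetylcholine release). H3 agonists inhibit these responses in a concentration-dependent way. Antagonist pA2 derived from that agonist inhibition, per a previously described method.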

Histamine H3 receptor, sequence (Q9JI35 whole entry): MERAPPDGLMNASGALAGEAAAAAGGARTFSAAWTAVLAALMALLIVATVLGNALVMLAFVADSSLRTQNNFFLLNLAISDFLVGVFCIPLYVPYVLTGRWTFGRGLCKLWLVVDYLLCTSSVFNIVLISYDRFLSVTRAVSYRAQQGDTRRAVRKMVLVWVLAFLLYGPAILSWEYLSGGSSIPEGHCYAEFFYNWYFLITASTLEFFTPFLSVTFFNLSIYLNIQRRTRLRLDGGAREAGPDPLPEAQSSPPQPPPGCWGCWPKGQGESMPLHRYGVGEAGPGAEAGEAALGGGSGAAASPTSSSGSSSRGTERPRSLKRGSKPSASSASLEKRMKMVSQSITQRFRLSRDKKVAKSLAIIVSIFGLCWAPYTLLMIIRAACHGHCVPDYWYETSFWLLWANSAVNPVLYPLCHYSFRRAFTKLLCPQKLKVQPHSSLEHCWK

SMILES | Kb [nM]
S=C(NCc1ccc(I)cc1)N1CCC(c2c[nH]cn2)CC1 | 166
S=C(NCc1ccc(Br)cc1)N1CCC(c2c[nH]cn2)CC1 | 339
Cc1ccccc1C/N=C(\S)N1CCC(c2c[nH]cn2)CC1 | 95.5
CC(C)(C)c1ccccc1C/N=C(\S)N1CCC(c2c[nH]cn2)CC1 | 28.8
S=C(NCc1ccccc1Br)N1CCC(c2c[nH]cn2)CC1 | 14.5
S=C(NCc1ccccc1I)N1CCC(c2c[nH]cn2)CC1 | 7.41
Fc1ccc(C/N=C(\S)N2CCC(c3c[nH]cn3)CC2)cc1 | 562
S=C(NCc1cccc(Br)c1)N1CCC(c2c[nH]cn2)CC1 | 33.9
Fc1cccc(C/N=C(\S)N2CCC(c3c[nH]cn3)CC2)c1 | 363
S=C(NCc1ccc(Cl)cc1)N1CCC(c2c[nH]cn2)CC1 | 61.7
S=C(NCc1cccc(I)c1)N1CCC(c2c[nH]cn2)CC1 | 15.8
Fc1ccccc1C/N=C(\S)N1CCC(c2c[nH]cn2)CC1 | 912
S=C(NCc1ccccc1)N1CCC(c2c[nH]cn2)CC1 | 47.9
S=C(NCc1ccccc1Cl)N1CCC(c2cnc[nH]2)CC1 | 6.17
S=C(NCc1cccc(Cl)c1)N1CCC(c2c[nH]cn2)CC1 | 38.9

Biological target: Histamine H3 receptor (Cavia porcellus) (UniProt Q9JI35)
Settings: Jejunum

Histamine H3 receptor (Cavia porcellus), sequence (Q9JI35 whole entry): as above

SMILES | pD2
C[C@@H](N)Cc1c[nH]cn1 | 7.8
